For one experiment, the system named is CCRF-CEM. Kind of experiment: Cytotoxicity against human CEM cells. Format: functional, cell-based. Summed up:
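Log-phase CEM T-lymphoblastoid cells seeded at 2.5 × 10³ cells/well with 10-fold serial compound dilutions, held 4 days at 37 °C, 5% CO₂. MTT dye added overnight, then stop-solubilization 5 h; absorbance at 570 nm.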

Experiment [1] relates to Human immunodeficiency virus 1. Kind of experiment: Antiviral activity against HIV1 in human PBMC. In kind it is functional, organism-based. The gist of the method: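 PHA-stimulated (2-3 days) human PBM cells from seronegative donors, infected in bulk 1 h with HIV-1 LAI (100 TCID50/1 × 10⁷ cells, flask; or 200 TCID50/6 × 10⁵ cells/well, 24-well), then added to 10-fold serial compound dilutions in RPMI-1640/16% FBS/IL-2/DEAE-dextran. 5 days, 37 °C, 5% CO₂. Supernatant RT activity by poly(rA)·oligo(dT), ³H-TTP incorporation, 2 h 37 °C; EC50/EC90 by median effect method.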

The next experiment concerns Vero. Kind of experiment: Cytotoxicity against Vero cells. Format: functional, cell-based. Conditions: Chlorocebus sabaeus. The gist of the method:
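Log-phase Vero cells seeded at 5 × 10³ cells/well with 10-fold serial compound dilutions, incubated 3 days at 37 °C, 5% CO₂. MTT dye added overnight, formazan solubilized 5 h, absorbance read at 570 nm.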

The subject of another experiment is PBMC. Kind of experiment: Cytotoxicity against human PBMC. In kind it is functional, cell-based. Summed up: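 Uninfected PHA-stimulated human PBM cells, log phase, 5 × 10⁴ cells/well, exposed to 10-fold serial compound dilutions for 5 days at 37 °C, 5% CO₂. MTT overnight, formazan dissolved 5 h, read at 570 nm.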

For orientation: IC50 means the concentration needed to halve the response being measured. By EC50 is commonly meant the concentration at which the effect is half-maximal. High values mean weaker potency, low ones greater potency. For orientation: EC90 means the concentration needed for an effect of 90%. Lower therefore signals greater potency.

Take `OC[C@H]1[C@H](CO)S[C@@H]1n1cnc2c(O)ncnc21`: the half-maximal inhibitory concentration (IC50) with CCRF-CEM, with Vero and in the experiment on PBMC was above 100 µM throughout. Besides, the EC50 in experiment [1] is above 100 µM. The compound further gave an EC90 in experiment [1] above 100 µM.
Take `Nc1nc(O)c2ncn([C@@H]3S[C@H](CO)[C@H]3CO)c2n1`: the IC50 in the experiment with CCRF-CEM, with Vero and with PBMC was above 100 µM each time. The same compound had an EC50 in experiment [1] above 100 µM. The EC90 in experiment [1] was above 100 µM.
In the case of `O=c1ccn([C@@H]2S[C@H](CO)[C@H]2CO)c(=O)[nH]1`, the IC50 was 4.9 µM in the experiment on CCRF-CEM, above 100 µM with Vero and 8.5 µM with PBMC. The compound also displayed an EC50 in experiment [1] of 6.9 µM. The compound further had an EC90 in experiment [1] of 23.1 µM.
On to `Cc1cn([C@@H]2S[C@H](CO)[C@H]2CO)c(=O)[nH]c1=O`, for which the IC50 in the experiment with CCRF-CEM, with Vero and in the experiment with PBMC was above 100 µM throughout. Also, in experiment [1], the EC50 was above 100 µM. Besides, the EC90 in experiment [1] was above 100 µM.
As for `Cc1cn([C@H]2S[C@@H](CO)[C@@H]2CO)c(=O)[nH]c1=O`, the IC50 in the experiment on CCRF-CEM, in the experiment with Vero and in the experiment with PBMC was above 100 µM each time. This compound also displayed a half-maximal effective concentration (EC50) in experiment [1] above 100 µM. This compound also had an EC90 in experiment [1] above 100 µM.
As to `Nc1ccn([C@H]2S[C@@H](CO)[C@@H]2CO)c(=O)n1`, the IC50 in the experiment on CCRF-CEM was 45.6 µM; in the experiment on Vero, above 100 µM; in the experiment on PBMC, 13.1 µM. The EC50 in experiment [1] stood at 14.1 µM. The compound also registered an EC90 in experiment [1] of 47.6 µM.
With `OC[C@H]1[C@H](n2cnc3c(O)ncnc32)S[C@@H]1CO`, the IC50 in the experiment on CCRF-CEM, in the experiment on Vero and in the experiment with PBMC was above 100 µM throughout. The EC50 in experiment [1] was above 100 µM. The same compound showed an EC90 in experiment [1] above 100 µM.
For `Nc1nc(O)c2ncn([C@H]3S[C@@H](CO)[C@@H]3CO)c2n1`, the IC50 in the experiment with CCRF-CEM, in the experiment with Vero and in the experiment on PBMC was above 100 µM in each case. The compound further registered an EC50 in experiment [1] above 100 µM. In experiment [1], the EC90 was above 100 µM.
On to `Nc1nc(=O)n([C@@H]2S[C@H](CO)[C@H]2CO)cc1Br`, for which the IC50 in the experiment with CCRF-CEM is 1.8 µM; in the experiment with Vero, above 100 µM; in the experiment on PBMC it was above 100 µM. The midpoint of the response in experiment [1], the EC50, lay at 11.5 µM. The 90% effect concentration (EC90) in experiment [1] came to 41.9 µM.
As for `Nc1nc(=O)n([C@@H]2S[C@H](CO)[C@H]2CO)cc1F`, the IC50 in the experiment with CCRF-CEM was 19 µM; with Vero, above 100 µM; in the experiment with PBMC it was below 1 µM. In experiment [1], the EC50 worked out at 5.8 µM. For the same compound, the 90% effect level in experiment [1] (EC90) was put at 13.9 µM.
Take `Nc1ncnc2c1ncn2[C@H]1S[C@@H](CO)[C@@H]1CO`: the IC50 with CCRF-CEM, with Vero and with PBMC was above 100 µM in each case. Further, in experiment [1], the EC50 is above 100 µM. In experiment [1], this compound came in with an EC90 above 100 µM.
For `O=c1ccn([C@H]2S[C@@H](CO)[C@@H]2CO)c(=O)[nH]1`, the IC50 in the experiment on CCRF-CEM, with Vero and in the experiment on PBMC was above 100 µM in each case. In addition, the EC50 in experiment [1] was above 100 µM. For the same compound, the EC90 in experiment [1] is above 100 µM.
Consider `Nc1ccn([C@@H]2S[C@H](CO)[C@H]2CO)c(=O)n1`, for which the values for the IC50 with CCRF-CEM, with Vero and in the experiment with PBMC were 4.3 µM, 54.8 µM and at most 1 µM, respectively. Besides, in experiment [1], it took 1.3 µM to reach a half-maximal effect (EC50). The EC90 in experiment [1] turned out to be 5.3 µM.
Regarding `Nc1ncnc2c1ncn2[C@@H]1S[C@H](CO)[C@H]1CO`, the IC50 with CCRF-CEM, in the experiment with Vero and in the experiment on PBMC was above 100 µM throughout. This compound returned an EC50 in experiment [1] above 100 µM. This compound also displayed a 90% effect concentration (EC90) in experiment [1] above 100 µM.
Consider `Nc1nc(=O)n([C@@H]2S[C@H](CO)[C@H]2CO)cc1Cl`, for which the IC50 in the experiment with CCRF-CEM, in the experiment on Vero and with PBMC was above 100 µM each time. In experiment [1], the EC50 is above 100 µM. In addition, the EC90 in experiment [1] was above 100 µM.
In experiment [1], `Cc1cn([C@H]2C[C@H](N=[N+]=[N-])[C@@H](CO)O2)c(=O)[nH]c1=O` [ZIDOVUDINE] displayed an EC90 of 0.01 µM. Besides, in the experiment on PBMC, the IC50 is above 100 µM.

Values taken from ChEMBL document CHEMBL1138188, “Synthesis and anti-HIV activity of D- and L-thietanose nucleosides” (J Med Chem, 2006).
